Measurements reported in ChEMBL document CHEMBL1122031, “(+/-)-4-Aryl-4,5-dihydro-3H-1,3-benzodiazepines. 2. Nuclear-substituted analogues of (+/-)-4,5-dihydro-2,3-dimethyl-4-phenyl-3H-1,3-benzodiazepine and (+/-)-4,5-dihydro-2-ethyl-3-methyl-4-phenyl-3H-1,3-benzodiazepine as potential antidepressant agents” (1982).

Assays:
Type in all cases: functional
Mus musculus [1] = organism: Mus musculus; assay: Evaluated for prevention of amphetamine aggregation toxicity in mice,
Mus musculus [2] = organism: Mus musculus; assay: Inhibition of pentylenetetrazole (PTZ)-induced lethality in mice
Mus musculus [3] = assay: Inhibition of tetrabenazine-induced ptosis (TBZ) in mice by peroral administration; conditions: po
How it was run: (§1)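 Mice dosed with the compound and scored for prevention of tetrabenazine-induced ptosis. ED₅₀ was derived by linear regression analysis and reported with 95% confidence limits.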

Rattus norvegicus = assay: Compound, administered intraperitoneally and was evaluated for potentiation of the 5-hydroxytryptophan-induced behavioral syndrome in pargyline pretreated rats; conditions: ip
Mus musculus [4] = assay: Compound, administered intraperitoneally and was evaluated for inhibition of pentylenetetrazole (PTZ)-induced lethality in mice; conditions: ip
Mus musculus [5] = assay: Compound, administered perorally and was evaluated for prevention of amphetamine aggregation toxicity in mice; conditions: po
Mus musculus [6] = assay: Evaluated for antidepressant activity by inhibition of tetrabenazine-induced ptosis (TBZ) in mice by ip administration; how it was run: as §1

SMILES	ED50 (Mus musculus [1]) [mg/kg]	ED50 (Mus musculus [2]; Mus musculus, read-out: ED50) [mg/kg]	ED50 (Mus musculus [3]) [mg/kg]	ED50 (Rattus norvegicus) [mg/kg]	ED50 (Mus musculus [4]) [mg/kg]	ED50 (Mus musculus [5]) [mg/kg]	ED50 (Mus musculus [6]) [mg/kg]	ED50 (Mus musculus [2]) [mg/kg]
CCC1=Nc2ccccc2CC(c2ccccc2)N1C (centres undefined)	> 20	> 40	1.6	> 10	–	–	–	–
COc1ccc(C2Cc3ccccc3N=C(C)N2C)cc1 (centres undefined)	–	–	19.8	–	> 40	> 20	–	–
CC1=Nc2ccccc2CC(c2ccccc2Cl)N1C (centres undefined)	> 20	> 40	–	–	–	–	> 5	–
CC1=Nc2ccccc2CC(c2ccccc2C)N1C (centres undefined)	> 20	> 40	5.5	–	–	–	–	–
CCC1=Nc2ccc(Cl)cc2CC(c2ccccc2)N1C (centres undefined)	–	> 20	–	–	–	–	~20	>40
CCC1=Nc2ccc(Cl)cc2CC(c2ccccc2F)N1C (centres undefined)	–	> 40	–	–	–	–	> 20	>20
CC1=Nc2ccccc2CC(c2ccc(Cl)cc2)N1C (centres undefined)	> 20	> 40	0.52	> 10	–	–	–	–
CCC1=Nc2ccccc2CC(c2ccc(F)cc2)N1C (centres undefined)	–	–	8.4	–	–	–	–	–
CC1=Nc2ccc(Cl)cc2CC(c2ccccc2)N1C (centres undefined)	> 20	> 40	–	–	–	–	≥ 20	–
CC1=Nc2ccc(Cl)cc2CC(c2ccccc2F)N1C (centres undefined)	> 20	> 40	–	–	–	–	> 20	–
CCC1=Nc2ccccc2CC(c2ccc(OC)c(OC)c2)N1C (centres undefined)	–	–	–	–	> 40	> 20	8.2	–
COc1ccc(C2Cc3ccccc3N=C(C)N2C)cc1OC (centres undefined)	–	–	5	–	> 40	> 20	–	–
CCC1=Nc2ccccc2CC(c2ccccc2F)N1C (centres undefined)	> 20	> 40	7	–	–	–	–	–
CC1=Nc2ccccc2CC(c2ccc(F)cc2)N1C (centres undefined)	> 20	> 40	3.6	> 10	–	–	–	–
CCC1=Nc2ccccc2CC(c2ccc(OC)cc2)N1C (centres undefined)	–	–	2.8	–	> 40	> 20	–	–
CCC1=Nc2ccccc2CC(c2ccccc2Cl)N1C (centres undefined)	–	–	4.1	–	–	–	–	–
CCC1=Nc2ccccc2CC(c2ccc(Cl)cc2)N1C (centres undefined)	–	> 20	–	–	–	–	< 5	–
CC1=Nc2ccccc2CC(c2ccc(C)cc2)N1C (centres undefined)	> 20	> 40	5.2	> 10	–	–	–	–
CCC1=Nc2ccccc2CC(c2ccccc2C)N1C (centres undefined)	–	> 40	3.1	–	–	–	–	>20
CC1=Nc2ccccc2CC(c2ccccc2F)N1C (centres undefined)	> 20	> 40	7.6	> 10	–	–	–	–
CCC1=Nc2ccccc2CC(c2ccc(C)cc2)N1C (centres undefined)	> 20	> 40	6.1	> 10	–	–	–	–
CN(C)CCC=C1c2ccccc2CCc2ccccc21 [AMITRIPTYLINE]	–	–	1.9	–	–	–	–	–
CC1=Nc2ccccc2CC(c2ccccc2)N1C (centres undefined) [DAZEPINIL]	> 20	> 40	2.1	> 10	–	–	–	–
